{
  "source": "ChEMBL document CHEMBL1799956",
  "about": "“Convergent synthesis and biological evaluation of 2-amino-4-(3',4',5'-trimethoxyphenyl)-5-aryl thiazoles as microtubule targeting agents” (J Med Chem, 2011)",
  "key": {"Jurkat [1]": {"system": "Jurkat", "test": "Induction of apoptosis in human Jurkat cells assessed as abnormal mitotic figures at 100 uM after 24 to 48 hrs using Giemsa's staining by microscopic analysis", "type": "functional, cell-based", "summary_of_the_method": "(§1)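 Giemsa staining, then light-microscope examination of cell morphology. HeLa and Jurkat cells were exposed to compound for 24 and 48 h. Magnification 60×.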"}, "HeLa [2]": {"system": "HeLa", "test": "Induction of apoptosis in human HeLa cells assessed activation of caspase 2 at 10 to 100 nM after 48 hrs by Western blot analysis"}, "Jurkat [3]": {"system": "Jurkat", "test": "Induction of apoptosis in human Jurkat cells assessed as formation of large cytoplasmic vacuoles at 10 uM after 24 to 48 hrs using Giemsa's staining by microscopic analysis", "type": "functional, cell-based", "summary_of_the_method": "as §1"}, "Jurkat [4]": {"system": "Jurkat", "test": "Antiproliferative activity against human Jurkat cells assessed as growth inhibition after 72 hrs by MTT assay", "type": "functional, cell-based"}, "HeLa [5]": {"system": "HeLa", "test": "Induction of apoptosis in human HeLa cells assessed as decrease in Bcl2 expression at […] after 24 hrs by Western blot analysis", "type": "functional, cell-based", "summary_of_the_method": "(§2)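 Treated HeLa whole-cell lysates separated by SDS-PAGE and immunoblotted for PARP cleavage, Bcl-2, Bax, pro-caspase-9 and pro-caspase-2.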"}, "HeLa [6]": {"system": "HeLa", "test": "Induction of apoptosis in human HeLa cells assessed as formation of large cells at 100 uM after 24 to 48 hrs using Giemsa's staining by microscopic analysis", "type": "functional, cell-based", "summary_of_the_method": "(§3)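 HeLa treated 48 h, Giemsa stained and examined by light microscopy at 60× magnification.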"}, "Jurkat [7]": {"system": "Jurkat", "test": "Induction of apoptosis in human Jurkat cells assessed as multinucleation at 10 uM after 24 to 48 hrs using Giemsa's staining by microscopic analysis", "type": "functional, cell-based", "summary_of_the_method": "as §1"}, "HeLa [8]": {"system": "HeLa", "test": "Induction of apoptosis in human HeLa cells assessed as reduction in p21 expression at […] after 48 hrs by Western blot analysis", "type": "functional, cell-based", "summary_of_the_method": "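Western blot of HeLa whole-cell lysates, separated by SDS-PAGE and probed with antibodies to p-γH2AX Ser139, p53 and p21waf/cip1. Cells were treated at the indicated concentrations for 24 or 48 h.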"}, "HeLa [9]": {"system": "HeLa", "test": "Induction of apoptosis in human HeLa cells assessed as reduction in p21 expression at 10 to 100 nM after 24 hrs by Western blot analysis"}, "A549 [10]": {"system": "A549", "test": "Fold resistance, ratio of IC50 for human taxol-resistant A549-T12 cells to IC50 for human A549 cells", "type": "functional"}, "Bos taurus": {"species_on_record": "Bos taurus", "test": "Displacement of [3H]colchicine from bovine brain tubulin at 5 uM", "summary_of_the_method": "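[3H]colchicine binding inhibition with tubulin at 1 μM, [3H]colchicine at 5 μM and test compound at 5 μM.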"}, "HeLa [11]": {"system": "HeLa", "test": "Induction of apoptosis in human HeLa cells assessed as increase in mitochondrial ROS production at 100 nM after 48 hrs using hydroethidine staining by flow cytometry", "type": "functional, cell-based"}, "A549 [12]": {"system": "A549", "test": "Antiproliferative activity against human A549 cells assessed as growth inhibition after 72 hrs by MTT assay", "type": "functional, cell-based", "conditions": "A549, 72 h"}, "HeLa [13]": {"system": "HeLa", "test": "Antiproliferative activity against human HeLa cells assessed as growth inhibition after 72 hrs by MTT assay", "type": "functional, cell-based"}, "LoVo [14]": {"system": "LoVo", "test": "Antiproliferative activity against human doxorubicin-resistant LoVo cells overexpressing P-gp assessed as growth inhibition after 72 hrs by MTT assay", "type": "functional, cell-based"}, "Jurkat [15]": {"system": "Jurkat", "test": "Induction of apoptosis in human Jurkat cells assessed as DNA condensation at 10 uM after 24 to 48 hrs using Giemsa's staining by microscopic analysis", "type": "functional, cell-based", "summary_of_the_method": "as §1"}, "Jurkat [16]": {"system": "Jurkat", "test": "Cell cycle arrest in human Jurkat cells assessed as decrease of cell population at G1 phase at 1 to 100 nM after 24 hrs using propidium iodide staining by flow cytometry", "type": "functional, cell-based"}, "Jurkat [17]": {"system": "Jurkat", "test": "Cell cycle arrest in human Jurkat cells assessed as increase of cell population at G2/M phase at 1 to 100 nM after 48 hrs using propidium iodide staining by flow cytometry", "type": "functional, cell-based"}, "Jurkat [18]": {"system": "Jurkat", "test": "Induction of apoptosis in human Jurkat cells assessed as formation of large cells at 10 uM after 24 to 48 hrs using Giemsa's staining by microscopic analysis", "type": "functional, cell-based", "summary_of_the_method": "as §1"}, "HeLa [19]": {"system": "HeLa", "test": "Induction of morphological changes in human HeLa cells assessed as appearance of giant interphase with multiple nuclei of different sizes at 100 nM after 24 hrs using phalloidintetramethylrhodamine B isothiocyanate staining by microscopy", "type": "functional, cell-based", "summary_of_the_method": "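HeLa cells were incubated with compound for 24 h. F-actin was stained with a phalloidin–tetramethylrhodamine B isothiocyanate conjugate and nuclei were counterstained with DAPI. Cells were then examined by fluorescence microscopy.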"}, "HeLa [20]": {"system": "HeLa", "test": "Induction of apoptosis in human HeLa cells assessed as increase in phospho-gammaH2AX expression at […] after 48 hrs by Western blot analysis", "type": "functional, cell-based", "summary_of_the_method": "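HeLa treated for 24 or 48 h; whole-cell lysates run on SDS-PAGE and blotted for phospho-γH2AX (Ser139).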"}, "HeLa [21]": {"system": "HeLa", "test": "Induction of cell cycle arrest at G2/M phase in human HeLa cells assessed as decrease in Cdc25C expression at 100 nM after 48 hrs by Western blot analysis", "type": "functional, cell-based", "summary_of_the_method": "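Immunoblot of HeLa lysates after 24 or 48 h of compound treatment at the indicated concentrations. Probed for cyclin B1, p-Cdc2 Y15 and Cdc25c. Slower-migrating Cdc25c bands were taken as a change in phosphorylation.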"}, "[22]": {"test": "Inhibition of bovine brain tubulin polymerization after 20 mins by turbidimetric analysis", "set-up": "species or system Bos taurus", "summary_of_the_method": "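Purified tubulin at 10 μM was used for the assembly (polymerization) inhibition assay. IC50 is the concentration inhibiting assembly.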"}, "Jurkat [23]": {"system": "Jurkat", "test": "Cell cycle arrest in human Jurkat cells assessed as increase of cell population at G2/M phase after 24 hrs using propidium iodide staining by flow cytometry", "type": "functional, cell-based"}, "[24]": {"test": "Antiproliferative activity against human vinblastine-resistant CEM/VBL100 cells overexpressing P-gp assessed as growth inhibition after 72 hrs by MTT assay", "type": "functional, cell-based", "conditions": "CEM/VBL100, 72 h"}, "Jurkat [25]": {"system": "Jurkat", "test": "Induction of apoptosis in human Jurkat cells assessed as DNA condensation at 100 uM after 24 to 48 hrs using Giemsa's staining by microscopic analysis", "type": "functional, cell-based", "summary_of_the_method": "as §1"}, "K562": {"system": "K562", "test": "Antiproliferative activity against human K562 cells assessed as growth inhibition after 72 hrs by MTT assay", "type": "functional, cell-based", "conditions": "K562, 72 h"}, "HeLa [26]": {"system": "HeLa", "test": "Induction of apoptosis in human HeLa cells assessed as abnormal mitotic figures at 100 uM after 24 to 48 hrs using Giemsa's staining by microscopic analysis", "type": "functional, cell-based", "summary_of_the_method": "as §3"}, "HeLa [27]": {"system": "HeLa", "test": "Induction of apoptosis in human HeLa cells assessed as cleavage of PARP at 10 to 100 nM by Western blotting", "conditions": "TDE = time-dependent effect"}, "HeLa [28]": {"system": "HeLa", "test": "Induction of apoptosis in human HeLa cells assessed as increase in propidium iodide-positive cells after 48 hrs by annexin-V-FITC and propidium iodide staining based flow cytometry", "type": "functional, cell-based", "summary_of_the_method": "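Biparametric flow cytometry after annexin-V immunolabelling plus propidium iodide, separating live, early apoptotic, late apoptotic and necrotic cells; HeLa incubated for 24 or 48 h.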"}, "LoVo [29]": {"system": "LoVo", "test": "Antiproliferative activity against human LoVo cells assessed as growth inhibition after 72 hrs by MTT assay", "type": "functional, cell-based"}, "HeLa [30]": {"system": "HeLa", "test": "Induction of apoptosis in human HeLa cells assessed as decrease in Bcl2 expression at […] after 48 hrs by Western blot analysis", "type": "functional, cell-based", "summary_of_the_method": "as §2"}},
  "note": "The source made the active and inactive calls. The calls are words filed in the database; no cut-off is given here.",
  "data": [
    {"compound": "CCOc1ccc(-c2sc(N)nc2-c2cc(OC)c(OC)c(OC)c2)cc1", "values": [
      {"measurement": "Activity", "setting": "Jurkat [1]", "result": "Active"},
      {"measurement": "Activity", "setting": "HeLa [2]", "result": "Active"},
      {"measurement": "Activity", "setting": "Jurkat [3]", "result": "Active"},
      {"measurement": "IC50", "setting": "Jurkat [4]", "result": 0.14, "unit": "nM"},
      {"measurement": "Activity", "setting": "HeLa [5]", "result": "inactive"},
      {"measurement": "Activity", "setting": "HeLa [6]", "result": "Active"},
      {"measurement": "Activity", "setting": "Jurkat [7]", "result": "Active"},
      {"measurement": "Activity", "setting": "HeLa [8]", "result": "Active"},
      {"measurement": "Activity", "setting": "HeLa [9]", "result": "Active"},
      {"measurement": "Ratio IC50", "setting": "A549 [10]", "result": 2.2},
      {"measurement": "inhibition", "setting": "Bos taurus", "result": 95, "unit": "%"},
      {"measurement": "Activity", "setting": "HeLa [11]", "result": "Active"},
      {"measurement": "IC50", "setting": "A549 [12]", "result": 0.09, "unit": "nM"},
      {"measurement": "IC50", "setting": "HeLa [13]", "result": 0.03, "unit": "nM"},
      {"measurement": "IC50", "setting": "LoVo [14]", "result": 0.6, "unit": "nM"},
      {"measurement": "Activity", "setting": "Jurkat [15]", "result": "Active"},
      {"measurement": "Activity", "setting": "Jurkat [16]", "result": "Active"},
      {"measurement": "Activity", "setting": "Jurkat [17]", "result": "Active"},
      {"measurement": "Activity", "setting": "Jurkat [18]", "result": "Active"},
      {"measurement": "Activity", "setting": "HeLa [19]", "result": "Active"},
      {"measurement": "Activity", "setting": "HeLa [20]", "result": "Active"},
      {"measurement": "Activity", "setting": "HeLa [21]", "result": "Active"},
      {"measurement": "IC50", "setting": "[22]", "result": 610, "unit": "nM"},
      {"measurement": "Activity", "setting": "Jurkat [23]", "result": "Dose-dependent effect"},
      {"measurement": "IC50", "setting": "[24]", "result": 0.8, "unit": "nM"},
      {"measurement": "Activity", "setting": "Jurkat [25]", "result": "Active"},
      {"measurement": "IC50", "setting": "K562", "result": 0.07, "unit": "nM"},
      {"measurement": "Activity", "setting": "HeLa [26]", "result": "Active"},
      {"measurement": "Activity", "setting": "HeLa [27]", "result": "tde"},
      {"measurement": "Activity", "setting": "HeLa [28]", "result": "Active"},
      {"measurement": "IC50", "setting": "LoVo [29]", "result": 0.7, "unit": "nM"},
      {"measurement": "Activity", "setting": "HeLa [30]", "result": "Active"}
    ]}
  ]
}
